Results reported in ChEMBL document CHEMBL1153843, “Synthesis and biological evaluation of novel luteolin derivatives as antibacterial agents” (2009).
≈ marks a conversion by molar mass, not a printed value.

Tests used:
Assay type in all cases: functional
Bacillus subtilis = assay: Antibacterial activity against Bacillus subtilis after 24 hrs by MTT method
Procedure, shortened: (§1)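 MIC by broth microdilution in MH medium, with MTT colorimetric read-out. Compounds come from a 50 mg/mL DMSO stock and are serially diluted in the plates. Inoculum is about 10⁵ cfu/mL, incubated at 37 °C for 24 h. The MIC is first read visually. MTT at 2 mg/mL in PBS (0.01 mol/L, pH 7.4) is then added, with a further 4–5 h at room temperature.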

Staphylococcus aureus = assay: Antibacterial activity against Staphylococcus aureus after 24 hrs by MTT method; procedure, shortened: as §1
Pseudomonas fluorescens = assay: Antibacterial activity against Pseudomonas fluorescens after 24 hrs by MTT method; procedure, shortened: as §1
Escherichia coli = assay: Antibacterial activity against Escherichia coli after 24 hrs by MTT method; procedure, shortened: as §1

## O=c1cc(-c2ccc3c(c2)OCCO3)oc2cc(OCCNC3CCCCC3)cc(O)c12
Bacillus subtilis
  MIC: 6.25 µg/mL (≈ 14.3 µM)
Staphylococcus aureus
  MIC: 12.5 µg/mL (≈ 28.6 µM)
Pseudomonas fluorescens
  MIC: 12.5 µg/mL (≈ 28.6 µM)
Escherichia coli
  MIC: 25 µg/mL (≈ 57.1 µM)

## O=c1cc(-c2ccc3c(c2)OCCO3)oc2cc(OCCNCc3ccccc3)cc(O)c12
Bacillus subtilis
  MIC: 3.12 µg/mL (≈ 7.02 µM)
Staphylococcus aureus
  MIC: 6.25 µg/mL (≈ 14 µM)
Pseudomonas fluorescens
  MIC: 6.25 µg/mL (≈ 14 µM)
Escherichia coli
  MIC: 12.5 µg/mL (≈ 28.1 µM)

## O=c1cc(-c2ccc3c(c2)OCCO3)oc2cc(OCCN3CCCCC3)cc(O)c12
Bacillus subtilis
  MIC: 6.25 µg/mL (≈ 14.8 µM)
Staphylococcus aureus
  MIC: 12.5 µg/mL (≈ 29.5 µM)
Pseudomonas fluorescens
  MIC: 12.5 µg/mL (≈ 29.5 µM)
Escherichia coli
  MIC: 12.5 µg/mL (≈ 29.5 µM)

## O=c1cc(-c2ccc3c(c2)OCCO3)oc2cc(OCCN3CCNCC3)cc(O)c12
Bacillus subtilis
  MIC: 6.25 µg/mL (≈ 14.7 µM)
Staphylococcus aureus
  MIC: 12.5 µg/mL (≈ 29.4 µM)
Pseudomonas fluorescens
  MIC: 6.25 µg/mL (≈ 14.7 µM)
Escherichia coli
  MIC: 12.5 µg/mL (≈ 29.4 µM)

## O=c1cc(-c2ccc3c(c2)OCCO3)oc2cc(OCCBr)cc(O)c12
Bacillus subtilis
  MIC: 12.5 µg/mL (≈ 29.8 µM)
Staphylococcus aureus
  MIC: 25 µg/mL (≈ 59.6 µM)
Pseudomonas fluorescens
  MIC: 12.5 µg/mL (≈ 29.8 µM)
Escherichia coli
  MIC: 25 µg/mL (≈ 59.6 µM)

## CCN(CC)CCOc1cc(O)c2c(=O)cc(-c3ccc4c(c3)OCCO4)oc2c1
Bacillus subtilis
  MIC: 12.5 µg/mL (≈ 30.4 µM)
Staphylococcus aureus
  MIC: 25 µg/mL (≈ 60.8 µM)
Pseudomonas fluorescens
  MIC: 12.5 µg/mL (≈ 30.4 µM)
Escherichia coli
  MIC: 25 µg/mL (≈ 60.8 µM)

## CCCN(CCC)CCOc1cc(O)c2c(=O)cc(-c3ccc4c(c3)OCCO4)oc2c1
Bacillus subtilis
  MIC: 12.5 µg/mL (≈ 28.4 µM)
Staphylococcus aureus
  MIC: 12.5 µg/mL (≈ 28.4 µM)
Pseudomonas fluorescens
  MIC: 6.25 µg/mL (≈ 14.2 µM)
Escherichia coli
  MIC: 25 µg/mL (≈ 56.9 µM)

## CN1CCN(CCOc2cc(O)c3c(=O)cc(-c4ccc5c(c4)OCCO5)oc3c2)CC1
Bacillus subtilis
  MIC: 6.25 µg/mL (≈ 14.3 µM)
Staphylococcus aureus
  MIC: 12.5 µg/mL (≈ 28.5 µM)
Pseudomonas fluorescens
  MIC: 6.25 µg/mL (≈ 14.3 µM)
Escherichia coli
  MIC: 12.5 µg/mL (≈ 28.5 µM)

## CCCCNCCOc1cc(O)c2c(=O)cc(-c3ccc4c(c3)OCCO4)oc2c1
Bacillus subtilis
  MIC: 12.5 µg/mL (≈ 30.4 µM)
Staphylococcus aureus
  MIC: 25 µg/mL (≈ 60.8 µM)
Pseudomonas fluorescens
  MIC: 6.25 µg/mL (≈ 15.2 µM)
Escherichia coli
  MIC: 25 µg/mL (≈ 60.8 µM)

## CC(C)CNCCOc1cc(O)c2c(=O)cc(-c3ccc4c(c3)OCCO4)oc2c1
Bacillus subtilis
  MIC: 12.5 µg/mL (≈ 30.4 µM)
Staphylococcus aureus
  MIC: 25 µg/mL (≈ 60.8 µM)
Pseudomonas fluorescens
  MIC: 12.5 µg/mL (≈ 30.4 µM)
Escherichia coli
  MIC: 25 µg/mL (≈ 60.8 µM)

## O=c1cc(-c2ccc3c(c2)OCCO3)oc2cc(OCCNCCO)cc(O)c12
Bacillus subtilis
  MIC: 12.5 µg/mL (≈ 31.3 µM)
Staphylococcus aureus
  MIC: 25 µg/mL (≈ 62.6 µM)
Pseudomonas fluorescens
  MIC: 6.25 µg/mL (≈ 15.6 µM)
Escherichia coli
  MIC: 25 µg/mL (≈ 62.6 µM)

## O=c1cc(-c2ccc3c(c2)OCCO3)oc2cc(OCCN3CCOCC3)cc(O)c12
Bacillus subtilis
  MIC: 3.12 µg/mL (≈ 7.35 µM)
Staphylococcus aureus
  MIC: 6.25 µg/mL (≈ 14.7 µM)
Pseudomonas fluorescens
  MIC: 6.25 µg/mL (≈ 14.7 µM)
Escherichia coli
  MIC: 12.5 µg/mL (≈ 29.4 µM)

## O=c1cc(-c2ccc3c(c2)OCCO3)oc2cc(OCCNCCN3CCOCC3)cc(O)c12
Bacillus subtilis
  MIC: 1.56 µg/mL (≈ 3.33 µM)
Staphylococcus aureus
  MIC: 6.25 µg/mL (≈ 13.3 µM)
Pseudomonas fluorescens
  MIC: 3.12 µg/mL (≈ 6.67 µM)
Escherichia coli
  MIC: 12.5 µg/mL (≈ 26.7 µM)

## O=c1cc(-c2ccc3c(c2)OCCO3)oc2cc(OCCNCCCN3CCOCC3)cc(O)c12
Bacillus subtilis
  MIC: 1.56 µg/mL (≈ 3.24 µM)
Staphylococcus aureus
  MIC: 3.12 µg/mL (≈ 6.48 µM)
Pseudomonas fluorescens
  MIC: 3.12 µg/mL (≈ 6.48 µM)
Escherichia coli
  MIC: 6.25 µg/mL (≈ 13 µM)

## O=c1cc(-c2ccc3c(c2)OCCO3)oc2cc(OCCN3CCCC3)cc(O)c12
Bacillus subtilis
  MIC: 6.25 µg/mL (≈ 15.3 µM)
Staphylococcus aureus
  MIC: 12.5 µg/mL (≈ 30.5 µM)
Pseudomonas fluorescens
  MIC: 12.5 µg/mL (≈ 30.5 µM)
Escherichia coli
  MIC: 12.5 µg/mL (≈ 30.5 µM)

## O=c1cc(-c2ccc3c(c2)OCCO3)oc2cc(O)cc(O)c12
Bacillus subtilis
  MIC: 12.5 µg/mL (≈ 40 µM)
Staphylococcus aureus
  MIC: 25 µg/mL (≈ 80.1 µM)
Pseudomonas fluorescens
  MIC: 12.5 µg/mL (≈ 40 µM)
Escherichia coli
  MIC: 50 µg/mL (≈ 160 µM)

## O=c1cc(-c2ccc3c(c2)OCCO3)oc2cc(OCCNCc3ccc(F)cc3)cc(O)c12
Bacillus subtilis
  MIC: 1.56 µg/mL (≈ 3.37 µM)
Staphylococcus aureus
  MIC: 3.12 µg/mL (≈ 6.74 µM)
Pseudomonas fluorescens
  MIC: 6.25 µg/mL (≈ 13.5 µM)
Escherichia coli
  MIC: 12.5 µg/mL (≈ 27 µM)

## O=c1cc(-c2ccc3c(c2)OCCO3)oc2cc(OCCNC3CCCC3)cc(O)c12
Bacillus subtilis
  MIC: 6.25 µg/mL (≈ 14.8 µM)
Staphylococcus aureus
  MIC: 12.5 µg/mL (≈ 29.5 µM)
Pseudomonas fluorescens
  MIC: 12.5 µg/mL (≈ 29.5 µM)
Escherichia coli
  MIC: 25 µg/mL (≈ 59 µM)

## CCCNCCOc1cc(O)c2c(=O)cc(-c3ccc4c(c3)OCCO4)oc2c1
Bacillus subtilis
  MIC: 12.5 µg/mL (≈ 31.5 µM)
Staphylococcus aureus
  MIC: 25 µg/mL (≈ 62.9 µM)
Pseudomonas fluorescens
  MIC: 12.5 µg/mL (≈ 31.5 µM)
Escherichia coli
  MIC: 25 µg/mL (≈ 62.9 µM)

## NC[C@H]1O[C@H](O[C@H]2[C@H](O)[C@@H](O[C@H]3O[C@H](CO)[C@@H](O)[C@H](N)[C@H]3O)[C@H](N)C[C@@H]2N)[C@H](N)[C@@H](O)[C@@H]1O [BEKANAMYCIN]
Bacillus subtilis
  MIC: 0.39 µg/mL (≈ 0.807 µM)
Staphylococcus aureus
  MIC: 1.56 µg/mL (≈ 3.23 µM)
Pseudomonas fluorescens
  MIC: 3.12 µg/mL (≈ 6.46 µM)
Escherichia coli
  MIC: 3.12 µg/mL (≈ 6.46 µM)

## O=c1cc(-c2ccc(O)c(O)c2)oc2cc(O)cc(O)c12 [LUTEOLIN]
Bacillus subtilis
  MIC: 25 µg/mL (≈ 87.3 µM)
Staphylococcus aureus
  MIC: 50 µg/mL (≈ 175 µM)
Pseudomonas fluorescens
  MIC: 25 µg/mL (≈ 87.3 µM)
Escherichia coli
  MIC: 50 µg/mL (≈ 175 µM)

## CC1(C)S[C@@H]2[C@H](NC(=O)Cc3ccccc3)C(=O)N2[C@H]1C(=O)O [PENICILLIN G]
Bacillus subtilis
  MIC: 1.56 µg/mL (≈ 4.67 µM)
Staphylococcus aureus
  MIC: 1.56 µg/mL (≈ 4.67 µM)
Pseudomonas fluorescens
  MIC: 6.25 µg/mL (≈ 18.7 µM)
Escherichia coli
  MIC: 6.25 µg/mL (≈ 18.7 µM)
